# In ChEMBL document CHEMBL1126072, “Hydantoin bioisosteres. In vivo active spiro hydroxy acetic acid aldose reductase inhibitors” (J Med Chem, 1992):
# Experiments:
# [1] = target: T1, Aldo-keto reductase family 1 member B1 (Homo sapiens, UniProt P15121); test: Inhibitory activity against human placental aldose reductase
# Rattus norvegicus [2] = test: Inhibition of sorbitol accumulation in sciatic nerves from streptozotocin-diabetic rats dosed at 3*25 mg/kg over 27h.; type: functional, Sciatic nerve
# Rattus norvegicus [3] = test: Effective dose was tested against the inhibition of sorbitol accumulation in sciatic nerves from streptozotocin-diabetic rats dosed at 3*25 mg/kg over 27h.; type: functional; details: Sciatic nerve
# [4] = target: T1, Aldo-keto reductase family 1 member B1; test: Compound was tested in vitro for its inhibitory activity against human placental aldose reductase
# Rattus norvegicus [5] = test: In vivo inhibition of sorbitol accumulation in sciatic nerves from streptozotocin-diabetic rats dosed at 1*25 mg/kg over 5 days.; type: functional, Sciatic nerve
# Rattus norvegicus [6] = test: In vivo inhibition of sorbitol accumulation in sciatic nerves from streptozotocin-diabetic rats dosed at 3*25 mg/kg over 27h.; type: functional, Sciatic nerve
# Rattus norvegicus [7] = test: Inhibition of sorbitol accumulation in sciatic nerves from streptozotocin-diabetic rats dosed at 3*10 mg/kg over 27h.; type: functional, Sciatic nerve
# How it was run: (§1)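 Male Sprague-Dawley rats (180–220 g, 42–54 days) made diabetic with streptozotocin 85 mg/kg at 0 h. Oral gavage at 4, 7 and 24 h, dose quoted per time point. Sciatic nerve sorbitol measured with sorbitol dehydrogenase/NAD in pH 9.4 glycine. Mean (±SEM) percent inhibition against untreated diabetic controls, Student's t test on absolute sorbitol.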
# Rattus norvegicus [8] = test: Plasma concentration at 3h after the last dose of 25 mg/kg for 5 days.; type: functional
# Rattus norvegicus [9] = test: Nerve concentration at 3h after the last dose of 25 mg/kg for 5 days.; type: functional
# [10] = target: T1, Aldo-keto reductase family 1 member B1; test: ARI(aldose reductase inhibitor) enantiospecificity against human placental aldose reductase.
# Rattus norvegicus [11] = test: Inhibition of sorbitol accumulation in sciatic nerves from streptozotocin-diabetic rats dosed at 3*50 mg/kg over 27h.; type: functional, Sciatic nerve; how it was run: as §1
SMILES,IC50 [1],Inhibition (Rattus norvegicus [2]),ED50 (Rattus norvegicus [3]),other results
C[C@@H]1C[C@@](O)(CC(=O)O)C2=C(C=CCC2(C)[N+](=O)[O-])O1 (some centres undefined),1630 nM,-31%,–,–
C[C@@H]1C[C@@](O)(CC(=O)O)c2c(Cl)ccc(Cl)c2O1,13100 nM,–,–,–
O=C(O)C[C@@]1(O)c2cc(F)ccc2O[C@@H]2CCCC[C@@H]21,11000 nM,–,–,–
CCC[C@@H]1C[C@@](O)(CC(=O)O)c2cc(F)ccc2O1,970 nM,16%,70.8 mg/kg,–
Cc1cc2c(cc1[N+](=O)[O-])[C@](O)(CC(=O)O)C[C@@H](C)O2,90 nM,39%,35 mg/kg,–
C[C@@H]1C[C@@](O)(CC(=O)O)c2ccc(Cl)cc2O1,3320 nM,0%,–,–
C[C@@H]1C[C@@](O)(CC(=O)O)c2cc(F)c(Br)cc2O1,90 nM,–,4.94 mg/kg,IC50 [4]: 120 nM; Inhibition (Rattus norvegicus [5]): 44%; Inhibition (Rattus norvegicus [6]): 73%; Inhibition (Rattus norvegicus [7]): 73%; Tissue levels (Rattus norvegicus [8]): 8.8 µg/mL; Tissue levels (Rattus norvegicus [9]): 1.31 µg/mL
C[C@@H]1[C@@H](C)Oc2ccc(F)cc2[C@]1(O)CC(=O)O,29400 nM,–,–,–
C[C@@H]1C[C@@](O)(CC(=O)O)c2cc(C#N)c(F)cc2O1,130 nM,–,29.2 mg/kg,Inhibition (Rattus norvegicus [7]): 15%
CC(=O)c1ccc2c(c1)[C@](O)(CC(=O)O)C[C@@H](C)O2,650 nM,5%,–,–
C[C@@H]1C[C@@](O)(CC(=O)O)c2cc(Cl)c(Cl)cc2O1,–,–,–,IC50 [10]: 5620 nM
C[C@@H]1C[C@@](O)(CC(=O)O)c2c(Cl)cc(Cl)cc2O1,29400 nM,–,–,–
C[C@@H]1C[C@@](O)(CC(=O)O)c2cc(Cl)cc(Cl)c2O1,1000 nM,48%,26.6 mg/kg,–
CC(C)(C)[C@@H]1C[C@@](O)(CC(=O)O)c2cc(F)ccc2O1,360 nM,29%,47.6 mg/kg,–
Cc1cc(Cl)cc2c1O[C@H](C)C[C@@]2(O)CC(=O)O,1180 nM,28%,49 mg/kg,–
CC1(C)C[C@@](O)(CC(=O)O)c2cc([N+](=O)[O-])ccc2O1,400 nM,37%,37.2 mg/kg,–
C[C@@H]1C[C@@](O)(CC(=O)O)c2cc(Cl)ccc2O1,820 nM,67%,14.9 mg/kg,–
C[C@@H]1C[C@@](O)(CC(=O)O)c2cc(S(C)(=O)=O)ccc2O1,8220 nM,–,–,–
CC(C)[C@@H]1C[C@@](O)(CC(=O)O)c2cc(F)ccc2O1,570 nM,-7%,–,–
C[C@@H]1COc2ccc(F)cc2[C@]1(O)CC(=O)O,11000 nM,–,–,–
C[C@H]1Oc2ccc(F)cc2[C@](O)(CC(=O)O)[C@H]1C,910 nM,29%,47.6 mg/kg,–
C[C@@H]1C[C@@](O)(CC(=O)O)c2cc([N+](=O)[O-])c(F)cc2O1,70 nM,–,–,Inhibition (Rattus norvegicus [7]): 5%
C[C@@H]1C[C@@](O)(CC(=O)O)c2c(ccc(Cl)c2[N+](=O)[O-])O1,95500 nM,–,–,–
C[C@@H]1C[C@@](O)(CC(=O)O)c2cc(F)c(F)cc2O1,250 nM,–,5.94 mg/kg,IC50 [4]: 350 nM; Inhibition (Rattus norvegicus [5]): -20%; Inhibition (Rattus norvegicus [6]): 67%; Inhibition (Rattus norvegicus [7]): 67%; Tissue levels (Rattus norvegicus [8]): 2.19 µg/mL; Tissue levels (Rattus norvegicus [9]): <0.1 µg/mL
C[C@@H]1C[C@@](O)(CC(=O)O)c2cc(Cl)c3ccccc3c2O1,400 nM,45%,29.1 mg/kg,–
Cc1cc2c(cc1Cl)[C@](O)(CC(=O)O)C[C@@H](C)O2,240 nM,72%,12.7 mg/kg,–

SMILES,IC50 [1],Inhibition (Rattus norvegicus [2]),ED50 (Rattus norvegicus [3]),other results
CC1(C)C[C@@](O)(CC(=O)O)c2cc(Cl)c(Cl)cc2O1,1860 nM,6%,–,–
CC1(C)C[C@@](O)(CC(=O)O)c2c(ccc(Cl)c2Cl)O1,14800 nM,–,–,–
Cc1ccc2c(c1)[C@](O)(CC(=O)O)C[C@@H](C)O2,11300 nM,-16%,–,–
C[C@@H]1C[C@@](O)(CC(=O)O)c2cc(Cl)c(F)cc2O1,390 nM,–,19 mg/kg,IC50 [4]: 410 nM; Inhibition (Rattus norvegicus [5]): -30%; Inhibition (Rattus norvegicus [6]): 29%; Inhibition (Rattus norvegicus [7]): 29%; Tissue levels (Rattus norvegicus [8]): 13.4 µg/mL; Tissue levels (Rattus norvegicus [9]): 2.35 µg/mL
COc1ccc2c(c1)[C@](O)(CC(=O)O)C[C@@H](C)O2,281000 nM,–,–,–
C[C@@H]1C[C@@](O)(CC(=O)O)c2ccccc2O1,14800 nM,–,–,Inhibition (Rattus norvegicus [11]): 9%
C[C@@H]1C[C@@](O)(CC(=O)O)c2c(ccc(Cl)c2Cl)O1,1630 nM,50%,25 mg/kg,–
CC[C@@H]1C[C@@](O)(CC(=O)O)c2cc(F)ccc2O1,620 nM,27%,50.6 mg/kg,–
O=C(O)C[C@]1(O)C[C@@H](CCc2ccccc2)Oc2ccc(F)cc21,1140 nM,5%,–,–
CCc1cc2c(cc1Cl)[C@](O)(CC(=O)O)C[C@@H](C)O2,100 nM,–,13.6 mg/kg,Inhibition (Rattus norvegicus [7]): 40%
C[C@@H]1C[C@@](O)(CC(=O)O)c2cc(Br)ccc2O1,1670 nM,21%,60.8 mg/kg,–
C1CCC(NC2CCCCC2)CC1.O=C(O)C[C@]1(O)C[C@@H](C(=O)c2ccccc2)Oc2ccc(F)cc21,1390 nM,1%,–,–
C[C@@H]1C[C@@](O)(CC(=O)O)c2cc(Cl)c(Br)cc2O1,70 nM,–,11.3 mg/kg,IC50 [4]: 50 nM; Inhibition (Rattus norvegicus [5]): 33%; Inhibition (Rattus norvegicus [6]): 46%; Inhibition (Rattus norvegicus [7]): 46%; Tissue levels (Rattus norvegicus [8]): 12.7 µg/mL; Tissue levels (Rattus norvegicus [9]): 3.11 µg/mL
C[C@@H]1C[C@@](O)(CC(=O)O)c2c(Cl)cccc2O1,43500 nM,–,–,–
C[C@@H]1C[C@@](O)(CC(=O)O)c2c(ccc(F)c2Br)O1,4500 nM,–,–,–
C[C@@H]1C[C@@](O)(CC(=O)O)c2cc(Br)cc(Cl)c2O1,5160 nM,–,–,–
C[C@@H]1C[C@@](O)(CC(=O)O)c2ccc(Cl)c(Cl)c2O1,780 nM,–,–,–
COc1cc2c(cc1Cl)[C@](O)(CC(=O)O)C[C@@H](C)O2,190 nM,53%,36.5 mg/kg,–
C[C@@H]1C[C@@](O)(CC(=O)O)c2ccc(C(=O)O)cc2O1,70 nM,48%,26.6 mg/kg,–
C[C@@H]1C[C@@](O)(CC(=O)O)c2cc([N+](=O)[O-])ccc2O1,80 nM,74%,12 mg/kg,–
C[C@@H]1C[C@@](O)(CC(=O)O)c2ccc(F)cc2O1,5420 nM,–,–,–
C[C@@H]1C[C@@](O)(CC(=O)O)c2cc([N+](=O)[O-])c(Cl)cc2O1,110 nM,67%,14.9 mg/kg,–
C[C@@H]1C[C@@](O)(CC(=O)O)c2cc(F)c(Cl)cc2O1 (stereo in doubt; 23),60 nM,76%,5.1 mg/kg,IC50 [10]: 49.3 nM; IC50 [4]: 12 nM; Inhibition (Rattus norvegicus [5]): 55%; Inhibition (Rattus norvegicus [6]): 72%; Tissue levels (Rattus norvegicus [8]): 14.2 µg/mL; Tissue levels (Rattus norvegicus [9]): 1.85 µg/mL
C[C@@H]1C[C@@](O)(CC(=O)O)c2cc(Cl)c(OCc3ccccc3)cc2O1,60 nM,–,32 mg/kg,Inhibition (Rattus norvegicus [7]): 12%
O=C(O)C[C@]1(O)C[C@@H](c2ccccc2)Oc2ccc(F)cc21,2670 nM,–,–,Inhibition (Rattus norvegicus [11]): 3%
C[C@@H]1C[C@@](O)(CC(=O)O)c2cccc(Cl)c2O1,5700 nM,–,–,–
